# Compound activity deposited in PubChem BioAssay by several laboratories.
# The list is not random: actives were taken first. Their share in the collection is about 1.5%.
# CTSL1 counter – counter-screen for PFM18AAP inhibitors: inhibitors of F. hepatica cathepsin L1; recombinant F. hepatica cathepsin L1, Z-Leu-Arg-MCA fluorescence; inhibition, % at 5.96 µM; 300,000 compounds, 0.49% hits; AID 1906;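 active means inhibition above the mean of all tested compounds plus 3 SD, set per screening campaign, cut at about 17% in these data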;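 further: 0% = plate median of test compound wells and 100% = 1 µM Z-Phe-Ala-diazomethylketone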
# MT1-MMP act inh – blocks activation of human MT1-MMP; P50281; HT1080 RFP-PRO-GFP cells, GFP/RFP ratio fluorescence, overnight; percent of plate control window, DMSO zero; GFP/RFP ratio change, % at 20 µM; 360,000 compounds, 0.061% hits;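 active means GFP/RFP ratio change of at least 30% with cell ATP level not reduced by more than half and red fluorescence within 50% of control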
#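 Assay system: HT1080 RFP-PRO-GFP cells | Dosing: 20 µM single dose, 1% DMSO | Incubation: Cells overnight before dosing, compound overnight, 37 °C, 5% CO2 | Evaluation: GFP/RFP fluorescence ratio | Control set: DMSO-only wells and HT1080 RFP-L50D-GFP cell wells as references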
# NRP1-CendR mod – NRP-1/CendR interaction modulation; O14786; FAM-RPARPAR peptide binding to NRP-1, fluorescence polarization; inhibition, % at 25 µM; 360,000 compounds, 0.85% hits; AID 602438;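 active means inhibition or corrected inhibition above about 18%, plus a signal ratio from 0.5 to 1.5, limit read from the data, passing the limit was not always enough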
# UCH37 DUB inh – blocks the human deubiquitinase UCH37; Q9Y5K5; purified proteasome/UCH37, Ub-AMC cleavage fluorescence; inhibition, % (concentration not given with the values); 330,000 compounds, 0.33% hits;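 active means mean inhibition over replicate wells above about 20%, limit read from the data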;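 further: 0% = compound-free wells with enzyme and 100% = wells lacking proteasome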
# Target sequence (Q9Y5K5 whole entry, looked up): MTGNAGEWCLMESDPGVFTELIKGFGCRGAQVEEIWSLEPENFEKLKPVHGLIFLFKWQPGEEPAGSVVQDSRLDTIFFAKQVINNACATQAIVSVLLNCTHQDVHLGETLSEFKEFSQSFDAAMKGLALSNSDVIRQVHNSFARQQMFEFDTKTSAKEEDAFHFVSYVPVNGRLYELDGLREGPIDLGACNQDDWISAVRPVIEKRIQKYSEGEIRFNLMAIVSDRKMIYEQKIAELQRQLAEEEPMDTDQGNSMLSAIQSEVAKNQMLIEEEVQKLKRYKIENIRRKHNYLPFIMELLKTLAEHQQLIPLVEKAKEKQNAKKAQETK
#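 System: Proteasome-associated human UCH37 deubiquitinase; Input: 0.15 nM proteasome in added enzyme buffer; Also added: Ub-AMC substrate from 1 µM stock; Incubation: 30 min compound-proteasome preincubation then 25 min substrate reaction, room temperature; Detection: fluorescence, ex 355 nm, em 460 nm; Read-out: % inhibition of Ub-AMC cleavage fluorescence; Benchmarks: no-proteasome and no-compound wells.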
# DAGLB inh – blocks human DAGLB lipase activity. Q8NCG7. HEK293T DAGLB membrane lysate, EnzChek fluorogenic substrate. inhibition, % at 5.17 µM. 340,000 compounds, 0.059% hits. AID 504411; in the data active means inhibition above about 34%;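 further: 0% = enzyme with vehicle and 100% = wells lacking enzyme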
# * marks the source's active call; other numbers are inactive results; i = inactive; nt = no result shown.
SMILES,CTSL1 counter,MT1-MMP act inh,NRP1-CendR mod,UCH37 DUB inh,DAGLB inh
CC(=NNC(=O)CNC(=O)C1COc2ccccc2O1)c1ccc2c(c1)OCCO2 (stereo not drawn),nt,nt,nt,1,nt
Cc1cc(C(=O)NN=Cc2cccs2)no1,nt,nt,nt,10,nt
Cn1c(=O)c2[nH]c(CCc3ccncc3)nc2n(C)c1=O,nt,-2,4,-3,-2
O=C(NN=Cc1ccc2c(c1)OCO2)c1cccc2ccccc12,nt,nt,nt,2,nt
CCCCN(C(=S)Nc1ccccc1)C1CCS(=O)(=O)C1 (stereo not drawn),18*,-1,9,3,-4
O=C(NC(C(=O)NN=Cc1cccnc1)c1n[nH]c(=O)c2ccccc12)c1ccccc1 (stereo not drawn),nt,nt,nt,4,nt
Cn1nc(C(F)(F)F)c(C=NOC(=O)c2ccccc2)c1Cl,nt,nt,nt,-1,nt
CC(=O)Oc1ccc(C=NNS(=O)(=O)c2ccccc2)cc1,nt,nt,nt,5,nt
c1ccc(-n2nnnc2NCCCN2CCOCC2)cc1,-4,1,30*,-1,-1
Brc1cccc(C=NNc2nc(N3CCCCC3)nc(N3CCCCC3)n2)c1,nt,nt,nt,-2,nt
Cc1onc(-c2ccccc2Cl)c1C(=O)N1CCOC12CCN(c1cccc(F)n1)CC2,0,-6,18*,-1,-1
O=C(Nc1ccc2c(c1)OCO2)O[C@@H]1C[C@H]2CCC(=O)N3CC[C@@H](C1)[C@@H]23,-2,0,21*,6,-2
Cc1ccc2nc(C)cc(NN=Cc3ccccc3O)c2c1,nt,nt,nt,-29,nt
O=C(c1cccc(S(=O)(=O)N2CCCCC2)c1)N1CCc2ccccc21,0,-7,32*,6,0
CC(C)COc1ccc(/C=C2/Sc3ccccc3C2=O)cc1,3,17,-96,2,-2
O=C1CCCC(=NNC(=O)C2CCN(S(=O)(=O)c3cccs3)CC2)C1,nt,nt,nt,5,nt
CCN(CC)C(=O)CN1C(=O)/C(=C/c2ccccc2)SC1=S,0,2,20*,7,0
COc1cccc2c(=O)c3c([nH]c12)OC(C)(C)C3,-2,2,-2,2,-1
OCCC1CN(Cc2cccn2-c2ccccn2)CCN1C1CCCCC1 (stereo not drawn),74*,2,5,2,0
O=C(NN=Cc1[nH]c2ccccc2c1Cl)c1cccc(Br)c1,nt,nt,nt,-204,nt
COc1ccccc1C(=O)NN=C(C)CC(=O)Nc1ccccc1NC(C)=O,nt,nt,nt,2,nt
COc1ccccc1C(=O)NC(=O)CSc1nncn1C,-1,3,26*,0,3
COC(=O)c1ccc2c(c1)C(C)(C)C(/C=C/c1ccccc1O)=[N+]2C,-1,93,-112,i,2
CC(C)(C)c1nnc(NC(=O)c2cc(-c3ccccc3)nc3ccccc23)s1,-2,-3,4,1,0
COc1ccc(CN=C(C)c2c(C(F)(F)F)[nH]n(-c3nc4ccccc4s3)c2=O)cc1,18*,-3,-8,3,-2
SMILES,CTSL1 counter,MT1-MMP act inh,NRP1-CendR mod,UCH37 DUB inh,DAGLB inh
COc1cc(C(=O)n2nc(C)cc2C)ccc1O,-3,13,33*,5,2
CN(C)Cc1cc(C(F)(F)F)ccc1C(O)(c1ccccc1)c1ccccc1,nt,4,21*,nt,0
O=C1CC(N2CCC(c3nc4ccccc4s3)CC2)C(=O)N1Cc1ccccc1 (stereo not drawn),3,1,-12,6,-8
Cc1cc(N2CCOCC2)c2c(N)cc(C)c(C)c2n1,6,4,22*,3,2
COc1ccc(C(=O)c2coc3c2C(=O)C(=O)c2ccccc2-3)cc1,-3,10,25*,11,4
Cc1ccc(NC2=C/C(=N/S(=O)(=O)c3cccs3)c3ccccc3C2=O)cc1,60*,-31,-1,nt,11
CC(=NNC(=O)c1cccc(C)c1)c1c(O)cc(C)oc1=O,nt,nt,nt,8,nt
C[n+]1cc(C(=O)N2CCCCC2)ccc1/C=C/c1c[nH]c2ccccc12,5,-111,119,24*,-20
CCN1C(=O)[C@@H]2Cc3c([nH]c4ccccc34)C(c3cc(OC)c(OC)c(OC)c3)N2C1=S (stereo partly drawn),-4,-84,-24,0,-7
Cc1ccccc1NC(=O)CCC(=O)N/N=C/c1cccnc1,-2,-4,22*,nt,1
Cn1c(=NC(=O)COc2ccccc2)sc2ccccc21,1,0,26*,3,-3
COc1cc(C=Nn2c(-c3ccc4c(c3)NC(=O)CO4)csc2=Nc2cccc(C)c2)ccc1O,nt,nt,nt,0,nt
Cc1ccc2cc(C=NNC(=O)[C@H]3C[C@@H]3c3ccccc3)c(Cl)nc2c1,nt,nt,nt,-47,nt
O=C(Nc1ccc(S(=O)(=O)O)cc1)c1ccc2c(c1)S(=O)(=O)c1ccccc1C2=O,-1,2,-3,4,6
CC(C)(C)c1ccc(OCc2ccc(C(=O)NN=Cc3ccc(O)c(O)c3)cc2)cc1,nt,nt,nt,-8,nt
CC1=C(C#N)C(=O)NC(=O)/C1=C\c1ccc(-c2cc(C)c(C)cc2[N+](=O)[O-])o1,nt,1,-76,20*,9
CON=C/C(C#N)=C/c1cc(C(=O)c2ccc(F)cc2)cn1C,nt,nt,nt,-2,nt
Cc1cc(C(=O)O)ccc1-n1c(C)cc(C=C2C(=O)c3ccccc3C2=O)c1C,19*,1,-46,15,4
CCC(=O)c1cn(CC(=O)Nc2ccc(C)cc2)c2ccccc12,4,4,4,3,-19
CCOC(=O)C1CCCN(S(=O)(=O)c2ccc(Br)s2)C1 (stereo not drawn),17*,-9,-6,1,-3
Cc1nc(N2CCN(c3ccccn3)CC2)c2c(C)c(C(=O)Nc3c(C)cc(Br)cc3C)sc2n1,19*,-3,-1,-10,0
Cc1cc(Cl)ccc1NC(=O)c1ccc2c(c1)CCN2S(C)(=O)=O,nt,-3,16*,3,2
CCN(CC)c1ccc(C(=O)NN=C(C)c2ccc(O)cc2)cc1,nt,nt,nt,10,nt
Cc1ccc(S(=O)(=O)Nc2ccc(O)c(Sc3ncn[nH]3)c2)cc1,-6,1,14,1,0
COc1ccc(C(=O)NCCNc2nc3ccc(C)cc3cc2C#N)cc1,-2,0,-1,-43,-3
Cc1nn(-c2ccccc2)c(N2CCCC2)c1/C=C1\N=C(c2ccc(F)cc2)OC1=O,70*,-1,5,7,-1
COc1ccc(-c2oc3ccc(-c4ccc5c(c4)OCO5)cc3c2-c2ccc(OC)nc2)cc1,0,2,27*,-51,-4
O=C(O)c1ccc(CSc2nc3c(c(=O)[nH]2)CCC3)cc1,nt,4,-7,nt,nt
Cc1cccc(NS(=O)(=O)c2ccc(NS(=O)(=O)c3cccs3)cc2)c1,-2,6,-14,3,2
